Data: PMC8811894 (ACS Omega, 2022)
Where two headings read alike, the source gives them in different places.

Legend:
[1] = system: A549 human lung epithelial carcinoma cells; assay: MTT cell toxicity assay; assay type: cell-based; conditions: read-out: cancer cell growth inhibition, GI50
Method in brief: (§1)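 Cells were seeded at 5 × 10^3/well in medium with 10% FBS and kept at 37 °C, 5% CO2. Media: DMEM for A549 and A375; EMEM for DU145; F-12K for PC-3; McCoy's 5a for HCT-116 and SK-OV-3; RPMI-1640 + insulin 0.2 Units/mL for T-47D. Test compound came from DMSO stocks, with tubercidin as positive control. MTT at 0.5 mg/mL final was added for 2–3 h at 37 °C, then absorbance read at 570 nm. Three repeats; GI50 from sigmoidal fit.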

[2] = system: HCT-116 human colon epithelial colorectal carcinoma cells; assay: MTT cell toxicity assay; assay type: cell-based; conditions: read-out: cancer cell growth inhibition, GI50
Method in brief: as §1

[3] = system: A375 human skin epithelial malignant melanoma cells; assay: MTT cell toxicity assay; assay type: cell-based; conditions: read-out: cancer cell growth inhibition, GI50
Method in brief: as §1

[4] = system: SK-OV-3 human ovary ascites epithelial adenocarcinoma cells; assay: MTT cell toxicity assay; assay type: cell-based; conditions: read-out: cancer cell growth inhibition, GI50
Method in brief: as §1

[5] = system: PC-3 human prostate epithelial adenocarcinoma grade IV cells; assay: MTT cell toxicity assay; assay type: cell-based; conditions: 72 h, read-out: cancer cell growth inhibition, GI50
Method in brief: as §1

[6] = system: DU145 human prostate epithelial carcinoma cells; assay: MTT cell toxicity assay; assay type: cell-based; conditions: read-out: cancer cell growth inhibition, GI50
Method in brief: as §1

[7] = system: T-47D human breast carcinoma cells; assay: MTT cell toxicity assay; assay type: cell-based; conditions: for GI50: 72 h, read-out: cancer cell growth inhibition, GI50; for times more potent than PrTPP: MTT test
Method in brief: as §1

[8] = system: panel of 60 human cancer cell lines; assay: NCI60 screen, SRB assay, panel mean; assay type: cell-based; conditions: for NCI60 screen mean GI, %: single-dose inhibition of cell growth at 10 μM; for GI50: Homo sapiens, read-out: NCI60 screen mean GI50
Method in brief: (§2)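 Tested on the 60-line human cancer panel by sulforhodamine B assay. The dye binds cell protein under mildly acidic conditions and is extracted with basic medium; bound dye is taken as a proxy for cell mass. A single-dose test at 10 μM gives % growth inhibition; a five-dose test gives GI50.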

[9] = system: HCT-116 human colon epithelial colorectal carcinoma cells; assay: Click-iT-EdU Alexa Fluor 488 cell proliferation assay; assay type: cell-based; conditions: read-out: DNA synthesis inhibition, GI50
Method in brief: (§3)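 Cells were seeded at 800/well in medium with 10% FBS under 5% CO2. HCT-116 grew in McCoy's 5a and T-47D in RPMI-1640 + insulin 0.2 Units/mL. Test compound came from DMSO stocks, with tubercidin as positive control. After 72 h, EdU was added for 2.5 h at 37 °C. Cells were fixed in 4% paraformaldehyde (30 min, RT) and stained with Hoechst 33342. Click-iT Alexa Fluor 488 reaction ran 1 h at RT in the dark. Plates were read by high-content imaging; value from sigmoidal fit.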

[10] = system: T-47D human breast carcinoma cells; assay: as above; assay type: cell-based; conditions: for GI50: 72 h, read-out: DNA synthesis inhibition, GI50; for times more potent than PrTPP: Click-iT-EdU test
Method in brief: as §3

sea urchin embryos = assay: Phenotypic sea urchin embryo assay; assay type: in vivo, Paracentrotus lividus
SK-MEL-5 = assay: NCI60 SRB screen; assay type: cell-based, human; conditions: NCI60 single dose, SK-MEL-5 melanoma
Method in brief: as §2

MDA-MB-468 = assay: NCI60 SRB screen; assay type: cell-based, human; conditions: NCI60 single dose, MDA-MB-468 breast cancer
Method in brief: as §2

Compound | GI50 ([1]; Homo sapiens, A549, 72 h) | GI50 ([2]; Homo sapiens, HCT-116, 72 h) | GI50 ([3]; Homo sapiens, A-375, 72 h) | GI50 ([4]; Homo sapiens, SK-OV-3, 72 h) | GI50 ([5]; Homo sapiens) | GI50 ([6]; Homo sapiens, DU-145, 72 h) | GI50 ([7]; Homo sapiens, T47D) | NCI60 screen mean GI, % [8] | GI50 ([9]; Homo sapiens, HCT-116, 72 h) | GI50 ([10]; Homo sapiens, T47D) | other results
COc1cc(CNC(=O)CCCCC[P+](c2ccccc2)(c2ccccc2)c2ccccc2)c(OC)c2c1OCO2.[Br-] [compound 17, (6-{[(4,7-Dimethoxy-2H-1,3-benzodioxol-5-yl)methyl]amino}-6-oxohexyl)(triphenyl)phosphonium Bromide] | 9.96 ± 0.22 µM | 1.05 ± 0.01 µM | 2.78 ± 0.17 µM | 18.9 ± 2.86 µM | 2.15 ± 0.04 µM | 11.3 ± 0.75 µM | 0.256 ± 0.08 µM | 35.8% |  |  | number of cancer cell lines with 80–100% growth inhibition ([8]; NCI60 single dose 10 μM): three
COc1cc(OCCCCCC[P+](c2ccccc2)(c2ccccc2)c2ccccc2)c(OC)c2c1OCO2.[Br-] [compound 11, {6-[(4,7-Dimethoxy-2H-1,3-benzodioxol-5-yl)oxy]hexyl}(triphenyl)phosphonium Bromide] | 0.463 ± 0.042 µM | 1.95 ± 0.21 µM | 1.93 ± 0.077 µM | 24.6 ± 2 µM | 0.258 ± 0.026 µM | 20.8 ± 1.3 µM | 0.421 ± 0.013 µM |  | 2.83 ± 0.37 µM | 0.606 ± 0.06 µM | effect on sea urchin embryo development (in words) (sea urchin embryos; in vivo): moderate antiproliferative effect on the sea urchin embryos
[3-(7-Methoxy-1,3-benzodioxol-5-yl)propyl](trimethyl)phosphonium Iodide [7c] |  |  |  |  |  |  |  | 63.9% |  |  | GI50 ([1]; A549, MTT assay, 72 h): 12.2 ± 0.61 µM; GI50 ([2]; HCT-116, MTT assay, 72 h): 0.331 ± 0.039 µM; GI50 ([3]; A375, MTT assay, 72 h): 1.08 ± 0.06 µM; GI50 ([4]; SK-OV-3, MTT assay, 72 h): 11 ± 1.4 µM; GI50 ([5]; PC-3, MTT assay): 0.41 ± 0.04 µM; GI50 ([6]; DU145, MTT assay, 72 h): 5.12 ± 0.66 µM; times more potent than PrTPP ([7]; T-47D): 239 times; GI50 ([7]; T-47D, MTT assay): 0.01 ± 0.0005 µM; GI50 ([9]; HCT-116, Click-iT-EdU, 72 h): 0.22 ± 0.03 µM; times more potent than PrTPP ([10]; T-47D): 138 times; GI50 ([10]; T-47D, Click-iT-EdU): 0.025 ± 0.002 µM; number of cancer cell lines with growth inhibited by more than 80% ([8]; NCI60 single dose 10 μM): 18; cleavage alteration, EC (sea urchin embryos; effective threshold concentration, fertilized eggs exposed): >4 µM; effect at 10 μM (in words) (SK-MEL-5): lethal effect; effect at 10 μM (in words) (MDA-MB-468): lethal effect
COc1cc(CCCO)c(OC)c2c1OCO2 [4a, 3-(4,7-Dimethoxy-1,3-benzodioxol-5-yl)propan-1-ol] | > 250 µM | > 250 µM | > 250 µM | > 250 µM | > 250 µM | > 250 µM | > 250 µM | 0% | > 250 µM | > 250 µM | 
C=CCc1cc(OC)c2c(c1OC)OCO2 [1a, Apiol] | > 250 µM | > 250 µM | > 250 µM | > 250 µM | > 250 µM | > 250 µM | 70.7 ± 9.9 µM |  | > 250 µM | > 250 µM | 
COc1cc(COC(=O)CCCCC[P+](c2ccccc2)(c2ccccc2)c2ccccc2)c(OC)c2c1OCO2.[Br-] [compound 16, {6-[(4,7-Dimethoxy-2H-1,3-benzodioxol-5-yl)methoxy]-6-oxohexyl}(triphenyl)phosphonium Bromide] | 18.5 ± 0.67 µM | 1.07 ± 0.02 µM | 3.43 ± 0.08 µM | 10.2 ± 0.19 µM | 4.18 ± 0.13 µM | 14.1 ± 0.37 µM | 0.43 ± 0.88 µM | 49.2% |  |  | number of cancer cell lines with 80–100% growth inhibition ([8]; NCI60 single dose 10 μM): nine
COc1c(CCC[P+](c2ccccc2)(c2ccccc2)c2ccccc2)cc2c(c1OC)OCO2.[I-] [7b, [3-(6,7-Dimethoxy-1,3-benzodioxol-5-yl)propyl](triphenyl)phosphonium Iodide] | 4.64 ± 0.37 µM | 0.229 ± 0.027 µM | 0.491 ± 0.019 µM | 6.62 ± 0.13 µM | 0.555 ± 0.049 µM | 3.26 ± 0.36 µM | 0.107 ± 0.004 µM |  | 0.405 ± 0.036 µM | 0.118 ± 0.007 µM | times more potent than PrTPP ([7]; T-47D): 22.3 times; times more potent than PrTPP ([10]; T-47D): 29.2 times; GI50 [8]: 1.58 µM
COc1cc(CCCO)cc2c1OCO2 [4c, 3-(7-Methoxy-1,3-benzodioxol-5-yl)propan-1-ol] | > 250 µM | > 250 µM | > 250 µM | > 250 µM | > 250 µM | > 250 µM | > 250 µM | 0% | > 250 µM | > 250 µM | 
COc1cc(CCCO)c(OC)c(OC)c1OC [4d, 3-(2,3,4,5-Tetramethoxyphenyl)propan-1-ol] | > 250 µM | > 250 µM | > 250 µM | > 250 µM | > 250 µM | > 250 µM | > 250 µM | 0% | > 250 µM | > 250 µM | 
COc1c(CCCO)cc2c(c1OC)OCO2 [4b, 3-(6,7-Dimethoxy-1,3-benzodioxol-5-yl)propan-1-ol] | > 250 µM | > 250 µM | > 250 µM | > 250 µM | > 250 µM | > 250 µM | > 250 µM | 0% | > 250 µM | > 250 µM | 
COc1cc(CCC[P+](c2ccccc2)(c2ccccc2)c2ccccc2)c(OC)c2c1OCO2.[I-] [7a, [3-(4,7-Dimethoxy-1,3-benzodioxol-5-yl)propyl](triphenyl)phosphonium Iodide] | 3 ± 0.21 µM | 0.263 ± 0.033 µM | 0.627 ± 0.085 µM | 2.42 ± 0.43 µM | 0.552 ± 0.03 µM | 2.86 ± 0.4 µM | 0.089 ± 0.008 µM |  | 0.367 ± 0.05 µM | 0.104 ± 0.007 µM | times more potent than PrTPP ([7]; T-47D): 26.9 times; times more potent than PrTPP ([10]; T-47D): 33.2 times; GI50 [8]: 1.66 µM
